# Compounds with a hit are over-represented: about 3.2% of the library has one in this group of screens.
# DENV2 CPE rescue: inhibitors of DENV2 cytopathic effect, primary screen, cell-based, plate reader, single concentration. AID 651640, 2012. 350,000 compounds, 1.7% hits. DENV2-infected cells, cytopathic effect rescue. CPE inhibition, % at 9.99 µM; in the data active = CPE inhibition above about 20%, passing the limit was not always enough; inconclusive = no clear call, values can overlap the other calls; tested in BHK-21 cells;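 note: 0% = median of neutral control wells and 100% = median of positive control wells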
# S100A4 MyoIIA: inhibitors of S100A4-myosin IIA peptide binding, primary screen, biochemical, fluorescence polarization, TAMRA-MyoIIA peptide | Protein S100-A4 (Homo sapiens), P26447 | inhibition, % at 10.7 µM | 360,000 compounds, 0.14% hits | AID 652163, 2013;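 active = mean inhibition of at least 70% across replicates, with every replicate also reaching that level; inconclusive = mean inhibition reaches 70% but some replicates fall short; inactive = mean inhibition below 70%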
# Target sequence (P26447 whole entry, looked up): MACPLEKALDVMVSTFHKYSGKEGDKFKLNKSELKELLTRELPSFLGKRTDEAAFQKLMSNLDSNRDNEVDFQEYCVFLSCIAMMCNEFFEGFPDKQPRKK
#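 Compound dosing: one dose per compound; test system: human S100A4 monomer with TAMRA-labelled myosin IIA peptide; probe or stimulus: TAMRA-labelled myosin IIA heavy-chain peptide probe, 5 nM; medium: HEPES buffer with Ca2+, pH 7.2; schedule: 5 min incubation before reading; benchmarks: neutral control DMSO, positive control TFP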
# rRNA inh HTS: reduced GFP signal of wild-type E. coli, primary screen, bacterial rRNA inhibitor project, GFP/RFP fluorescence, OD600, single point; 350,000 compounds, 1.6% hits; E. coli WT GFP vs humanized-ribosome RFP mutants, 24 h; active compounds read low; DMSO median 0, no signal -100; GFP signal change (wild-type ribosome), % (no concentration beside the values);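 active = significant combined selectivity score with lowered wild-type GFP, culture density cut under 30%, mutant RFP and density less affected; inactive = any of these conditions unmet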
# MLL AF4-AF9 inh: inhibitors of AF4 peptide binding to AF9, primary screen, biochemical, AlphaScreen, biotin-AF4 peptide, FLAG-AF9, single point. Protein AF-9 (Homo sapiens), P42568. inhibition, % at 10 µM. 350,000 compounds, 0.47% hits. AID 651704, 2012;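 active = every replicate reaching a set inhibition limit, whatever the replicate mean, cut at about 25% in these data; inconclusive = mean inhibition reaches that limit but some replicates miss it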;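 note: 0% = plate neutral control median and 100% = total signal loss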
# Target sequence (P42568 whole entry, looked up): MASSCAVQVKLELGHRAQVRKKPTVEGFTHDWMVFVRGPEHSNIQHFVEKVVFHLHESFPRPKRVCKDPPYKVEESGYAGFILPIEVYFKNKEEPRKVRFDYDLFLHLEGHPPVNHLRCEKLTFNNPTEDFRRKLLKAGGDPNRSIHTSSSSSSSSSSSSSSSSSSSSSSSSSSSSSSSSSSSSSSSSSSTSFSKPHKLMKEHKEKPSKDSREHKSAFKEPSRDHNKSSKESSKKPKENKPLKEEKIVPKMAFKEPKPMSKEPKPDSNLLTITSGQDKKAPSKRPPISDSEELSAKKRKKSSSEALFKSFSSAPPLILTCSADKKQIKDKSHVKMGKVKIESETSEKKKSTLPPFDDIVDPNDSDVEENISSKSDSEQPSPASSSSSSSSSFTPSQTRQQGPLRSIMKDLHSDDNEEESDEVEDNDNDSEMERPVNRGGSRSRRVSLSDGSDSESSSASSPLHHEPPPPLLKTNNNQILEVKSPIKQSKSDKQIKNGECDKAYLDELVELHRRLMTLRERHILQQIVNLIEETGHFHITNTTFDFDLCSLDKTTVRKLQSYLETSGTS
# Cneo AK release: Cryptococcus neoformans cell lysis inducers, primary screen, AK release luminescence, single concentration | C. neoformans lysis, adenylate kinase release luminescence, 4 h; normalised: neutral wells 0, clomiphene wells 100 | lysis activity, % at 15 µM | 360,000 compounds, 0.2% hits;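 active = mean lysis activity across replicates of at least 80%, whatever share of replicates individually reach that level; inactive = mean lysis activity below 80%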
#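 read-out = cell lysis signal | test system = log-phase Cryptococcus neoformans yeast cells | input = cells at 5 × 10^6 per mL | medium = fresh YPD growth medium | signal = luminescent adenylate kinase detection reagent | timing = 4 h at 37 °C static, read 1 h later | dosing = single dose | controls = Clomiphene as positive lysis control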
# PfHsp90 yeast 2: growth inhibition of PfHsp90-expressing yeast, primary screen, antimalarial PfHsp90 inhibitor project, S. cerevisiae, BacTiter-Glo luminescence, single point, set 2 | AID 504621, 2011 | inhibition, % at 9.4 µM | BacTiter-Glo ATP, 48 h; yeast lacking PDR1 and PDR3 efflux regulators | 310,000 compounds, 0.32% hits;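 active = every replicate shows inhibition above about 80%, whatever the replicate mean, limit read from the data; inconclusive = mean inhibition reaches the set limit but some replicate falls short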;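 note: 0% = DMSO neutral controls and 100% = 20 µM radicicol positive controls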
# * hit, by the source's call; u = inconclusive; x = no result given; ! = a repeat was not active.
SMILES,DENV2 CPE rescue,S100A4 MyoIIA,rRNA inh HTS,MLL AF4-AF9 inh,Cneo AK release,PfHsp90 yeast 2
C[C@H](CO)N1C[C@H](C)[C@@H](CN(C)S(=O)(=O)c2ccc(F)cc2)OCCCC[C@H](C)Oc2ccc(NS(C)(=O)=O)cc2C1=O,27*,-23,2,-1,-1,x
COc1cccc(-c2cc(C(=O)NC3CCCC3)c3ccccc3n2)c1,-1,-4,2,-2,1,x
Cc1cccc(S(=O)(=O)N2CC[C@@H]3[C@@H](CO)Nc4ccc(C#Cc5cccc(F)c5)cc4[C@@H]32)c1,-3,-11,3,-2,16,x
CC(C)NC(=O)N[C@H]1C=C[C@H](CC(=O)NC2Cc3ccccc3C2)O[C@H]1CO,10,1,1,-7,57,x
C[C@H]1CCCCO[C@H](CN(C)C(=O)NC2CCCCC2)[C@@H](C)CN([C@@H](C)CO)C(=O)c2cc(NC(=O)Nc3ccccc3)ccc2O1,27*,-7,-1,1,2,x
CN(C)C(=O)c1cccc(-c2ccccc2[C@H]2[C@@H](C#N)N(C(=O)C3CC3)[C@@H]2CO)c1,69*,5,3,-2,x,x
O=C(Nc1ccccc1F)N1[C@@H]2CNC[C@H]1C2c1ccc(-c2ccccc2)cc1 (stereo partly drawn),-4,-7,3,10,x,x
Clc1ccccc1/C=N/N1CCN(Cc2ccccc2)CC1,-2,-1,-16,34*,5,-6
COc1ccc(CN(C)C[C@H]2OCCCC[C@@H](C)Oc3ccc(NC(=O)CCC(F)(F)F)cc3C(=O)N([C@@H](C)CO)C[C@H]2C)cc1,2,-1,2,-2,-3,x
C[C@H]1CN([C@@H](C)CO)C(=O)c2cc(NC(=O)Cc3ccccc3)ccc2O[C@@H]1CN(C)Cc1ccc(C(=O)O)cc1,u,3,5,-1,0,x
Cc1cccc(COC(=O)CCCNC(=O)c2ccc(Cl)cc2)c1,0,1,-8,-2,0,93*
O=C(/C=C/c1cccc([N+](=O)[O-])c1)c1ccc([N+](=O)[O-])o1,u,-7,1,1,3,125*
O=S(=O)(c1cnc(Cl)c(Cl)c1)N1CCc2ccccc21,57*,0,-33*,-3,-2,0
CC(O)CNC1c2ccccc2CC1O (stereo not drawn),63*,1,13,-47,0,-8
COc1ccc(CC(=O)Nc2ncc([N+](=O)[O-])s2)cc1OC,6,-3,-50*,-7,1,x
CCCCN(C)CCNC(=O)c1cc2cc3ccc(OC)cc3nc2o1,-2,0,-3,1,-2,2
C[C@@H]1CN([C@@H](C)CO)S(=O)(=O)c2ccc(-c3ccccc3)cc2O[C@H]1CN(C)Cc1cccc(F)c1,-7,143*,6,-1,17,x
C[C@@H]1CN([C@@H](C)CO)C(=O)Cc2cc(NC(=O)CCC(F)(F)F)ccc2O[C@@H]1CN(C)CC1CC1,42*,-13,1,-1,52,x
COc1ccc(C(=O)NN2C(=S)N(c3ccc(OC)cc3)C(=O)C2CC(N)=O)cc1 (stereo not drawn),9,-4,12,x,x,12
Cc1nnn(C23C[C@@H]4C[C@@H](CC(C(=O)N5CCN(c6ccccc6)CC5)(C4)C2)C3)n1,8,0,-31*,0,2,0
COc1ccc(Nc2nc(N)c([N+](=O)[O-])c(N3CCN(C)CC3)n2)cc1,-2,7,-6,11,x,10
COCC(=O)N1CCC2(CC1)CN(Cc1cccc(OC)c1)[C@H](CO)c1c2c2ccc(OC)cc2n1C,x,x,9,x,x,x
O=C(C[C@@H]1CC[C@H]2[C@@H](COC[C@H](O)CN2Cc2nccs2)O1)NCc1ccccc1F,-2,1,-1,-1,44,x
Nc1ccc(N=Nc2ccccc2)c2ccccc12,-4,-11,4,10,0,-2
Cc1cc(Cn2nc(C(=O)NCc3cccc(Br)c3)cc2-c2ccccc2)on1,1,8,-16,9,-1,-3
SMILES,DENV2 CPE rescue,S100A4 MyoIIA,rRNA inh HTS,MLL AF4-AF9 inh,Cneo AK release,PfHsp90 yeast 2
C/C=C/c1ccc([C@H]2[C@@H](CO)N[C@@H]2CNC(=O)C2CCC2)cc1,34*,8,2,0,x,x
C[C@H](CO)N1C[C@H](C)[C@H](CN(C)S(C)(=O)=O)Oc2cc(C#Cc3ccccc3)ccc2S1(=O)=O,28*,18,4,0,1,x
O=C(C[C@@H]1CC[C@@H]2[C@H](COC[C@H](O)CN2Cc2cccc(Cl)c2)O1)N1CCOCC1,103*,5,4,-1,-1,x
Cc1ccc(S(=O)(=O)Nc2ccc3c(c2)CC(=O)N([C@@H](C)CO)C[C@H](C)[C@@H](CN(C)C)O3)cc1,9,2,-2,-4,9,x
O=[N+]([O-])c1ccc(/C=N\N2CCN(c3ccc(Cl)cc3)CC2)cc1,x,x,x,x,3,-2
C[C@H](CO)N1C[C@H](C)[C@@H](CN(C)Cc2ccc(C(=O)O)cc2)Oc2ccc(NC(=O)Nc3cccc4ccccc34)cc2CC1=O,77*,10,-1,2,0,x
O=C(c1ccccc1)N1CC(=O)N2[C@H](C1)[C@H](c1ccc(C#CCC3CCCC3)cc1)[C@@H]2CO,-2,-3,-16,5,x,x
CCCNC(=O)C[C@H]1CC[C@H]2[C@H](COc3ccc(NC(=O)NC(C)C)cc3C(=O)N2C)O1,2,-1,1,1,-1,x
O=C(C1CC1)N1CC[C@@H]2[C@H]1c1cc(Br)ccc1N[C@@H]2CO,36*,x,1,x,-9,x
COc1ccc2ccccc2c1/C=N/NC(=O)c1ccccc1F,44*,-2,-1,1,3,-12
COc1cc(NC(=O)[C@@H](Cc2ccccc2)NC(=O)[C@H]2O[C@@H](n3ccc(=O)[nH]c3=O)[C@H](O)[C@@H]2O)cc(OC)c1OC,43*,10,13,x,x,x
O=C(NCC[C@H]1CC[C@@H](NC(=O)C2CCCCC2)[C@@H](CO)O1)Nc1ccc(Cl)cc1,-1,25,-53,4,-2,x
O=C1CN(C(=O)COC(=O)c2ccc(Cl)cc2)c2ccccc2N1,-8,0,7,0,1,-2
CO[C@H]1CN(C)C(=O)c2cc(NC(=O)NC(C)C)ccc2OC[C@H](C)NC[C@H]1C,x,x,4,x,-3,x
CCCC(=O)Nc1ccc2c(c1)C(=O)N(C)[C@H]1CC[C@H](CC(=O)NCCCN(C)C)O[C@@H]1CO2,61*,-11,3,0,3,x
CCNC(=O)C[C@H]1CC[C@H]2[C@H](COc3ccc(NC(=O)c4ccc(F)c(F)c4)cc3C(=O)N2C)O1,88*,4,2,1,-3,x
CCOc1ccc(C(=O)Nc2cccc3cccnc23)cc1,1,1,8,3,0,8
